# Most compounds without a hit are left out; they make up all but 8.8% or so of the library.
# SF1 activator: activators of human SF-1, primary screen, cell-based, CHO-K1, Gal4-SF-1 LBD, luciferase luminescence; CHO-K1 Gal4-SF-1 LBD luciferase reporter; % increase over DMSO SF-1-specific signal; activation, % at 10 µM; AID 522, 2006; hit rate 1.9% among 65,000;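 active = activation above the mean activation of all tested compounds plus 3 SD, cut at about 50% in these data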
#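 Test system: transient Gal4-SF-1 LBD reporter, CHO-K1; Amount: 4,000 CHO-K1 cells per well; Doses: 10 µM only; Timing: compound exposure 20 h at 37 °C; Signal: luciferase light emission; Read-out basis: percent activation relative to DMSO median and mock-transfected background; Control set: DMSO negative control and −SF1 background wells; Replicates: one test per compound.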
# M1 ag: M1 muscarinic receptor agonists, primary screen, CHO-M1 cells, Fluo-4 calcium, agonist mode; Muscarinic acetylcholine receptor M1; Fluo-4 calcium fluorescence; hits give high values; B-score at 10 µM; hit rate 3% among 64,000; AID 626, 2007;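 active = fluorescence rise, raw or as B-score row- and column-corrected plate score, outside the 99.7% band of its plate's samples, either direction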
# S1P1 ag-PAM: S1P1 agonists and agonism potentiators, primary screen, cell-based, primary and confirmation screens, CRE-bla reporter. Sphingosine 1-phosphate receptor 1 (Homo sapiens), P21453. S1P1 CRE-bla cells, forskolin, beta-lactamase FRET, potentiator mode; S1P1 agonist co-added at EC20, 2 nM; 100% = saturating reference agonist, 0% = basal. activation, % at 9.5 µM. hit rate 0.57% among 56,000. AID 449, 2006;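 active = activation above a cutoff set at the mean activation of all tested compounds plus 3 SD, cut at about 54% in these data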;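 also: forskolin at 4 µM as EC80 and the EC20 agonist is SEW2871; 100% = SEW2871 at its EC100 plus forskolin at EC80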
# S1P3 agonist: human S1P3 receptor agonists, primary screen, cell-based, primary and confirmation, NFAT-BLA reporter; S1P3 NFAT-BLA reporter cells, agonism, FRET ratio; relative to 1 µM S1P, basal subtracted; activation, % at 4.5 µM; hit rate 0.1% among 60,000; AID 373, 2006;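 active = activation above the screen-wide mean plus 3 SD, cut at about 4.5% in these data, passing the limit was not always enough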
#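 Assay system: CHO cells stably expressing human S1P3, Gα16 and NFAT-β-lactamase reporter. Timing: overnight plating, 4 h compound 37 °C, 2 h substrate RT. Signal: β-lactamase FRET emission ratio 460/535 nm. Measure: percent activation versus median 1 µM S1P response, basal-subtracted, per plate. Repeats: primary screen single test, confirmation screen in triplicate.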
# M1 antag: antagonists of rat M1 muscarinic receptor. Muscarinic acetylcholine receptor M1 (Rattus norvegicus), P08482. CHO-M1 cells, Fluo-4 calcium, ACh EC80 antagonist mode; hits give low values. B-score at 10 µM. hit rate 3.4% among 64,000. AID 628, 2007;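 active = calcium fluorescence response, raw or row-and-column corrected B-score, differing from the plate sample mean either way at a set confidence level, mostly lower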
# Target sequence (P08482 whole entry, looked up): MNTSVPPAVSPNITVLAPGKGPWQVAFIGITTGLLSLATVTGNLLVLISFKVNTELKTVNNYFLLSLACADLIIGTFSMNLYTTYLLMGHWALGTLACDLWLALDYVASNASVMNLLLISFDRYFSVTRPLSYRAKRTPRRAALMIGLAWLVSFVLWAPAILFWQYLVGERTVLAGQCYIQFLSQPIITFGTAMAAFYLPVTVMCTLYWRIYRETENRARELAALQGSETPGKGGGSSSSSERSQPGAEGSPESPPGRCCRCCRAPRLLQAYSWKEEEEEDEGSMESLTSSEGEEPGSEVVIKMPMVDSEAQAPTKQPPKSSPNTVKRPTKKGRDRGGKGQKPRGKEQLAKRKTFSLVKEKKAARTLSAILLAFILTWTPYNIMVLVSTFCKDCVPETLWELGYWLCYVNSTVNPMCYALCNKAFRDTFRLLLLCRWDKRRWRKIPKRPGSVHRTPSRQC
# RORa activator: activators of orphan receptor RORA, primary screen, cell-based, luminescence. CHO-K1 Gal4-RORA LBD luciferase reporter; percent increase over mock-subtracted basal signal. Nuclear receptor ROR-alpha (Homo sapiens), P35398. activation, % at 10 µM. hit rate 1.5% among 65,000;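 active = activation above the mean of all tested compounds plus 3 SD, cut at about 49% in these data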;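 also: 0% = DMSO-treated RORA cells and 100% = added signal equal to DMSO minus mock-transfected cells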
# M1 agonist conf: rat M1 muscarinic receptor agonists, confirmation, CHO-M1 cells, Fluo-4 calcium, duplicate retest; hit rate 19% among 1,700; Fluo-4 calcium fluorescence, agonist mode; actives lie on both sides; shares compounds with M1 ag; fluorescence change (max-min) at 10 µM;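 active = fluorescence change differs from the solvent-only DMSO control mean at a set confidence level in both duplicate runs; inconclusive = differs from solvent-only control mean in just one of two runs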;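 also: an EC20 dose of acetylcholine follows compound addition during the same imaging run; raw fluorescence intensity difference in instrument units with no normalization to controls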
# M4 ag counter: agonist activity at rat M4 receptor, confirmation, counter-screen for M1 allosteric modulator project, cell-based, agonist mode | shares compounds with M1 ag | CHO M4/Gqi5 cells, Fluo-4 calcium fluorescence; actives lie on both sides | fluorescence change (max-min) at 10 µM | hit rate 9% among 1,700;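 active = fluorescence change differing from the plate's solvent-only control wells at 99.7% confidence in both duplicates, whether higher or lower; inconclusive = differs from solvent controls in only one of two duplicates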
# * marks the source's active call; other numbers are inactive results; ? = inconclusive; . = not tested or not shown.
SMILES,SF1 activator,M1 ag,S1P1 ag-PAM,S1P3 agonist,M1 antag,RORa activator,M1 agonist conf,M4 ag counter
Cc1cc(C)nc(SCc2nnc(SCC(=O)Nc3ccccc3C)n2Cc2ccco2)n1,8.1,-1.28,-16.5,-0.2,0.621,-8.2,.,.
Cc1c(NC(=O)Nc2ccc(Cl)c(Cl)c2)c(=O)n(-c2ccccc2)n1C,0.2,-0.722,-2.2,-0.5,0.48,-19.8,.,.
Cc1ccc(-c2nnn(CC(=O)N(CC(=O)NC3CCCCC3)c3cnc4ccccc4c3)n2)o1,5.2,0.149,9.0,-2.3,0.587,-2.7,.,.
Cc1cccc(N2CCN(C(=O)c3cc4c(=O)n(C)c5ccccc5c4n3C)CC2C)c1 (stereo not given),0.1,5.49*,12.5,0.1,-0.0233,16.9,-4.38,-20.7
Cc1ccc2nc(SCC(=O)Nc3c(C)n(C)n(-c4ccccc4)c3=O)[nH]c2c1,-10.2,2.93*,9.9,0.1,-0.0409,17.7,-7.1,-31.5
CCOc1ccccc1NC(=O)CC1Nc2ccccc2NC1=O (stereo not given),4.5,-1.25,-46.9,-0.5,-0.371,8.1,.,.
C1=CC2CC1CC2CN1CCN(c2ccccc2)CC1 (stereo not given),-17.6,6.44*,.,-0.8,-1.45,0.4,?,-41.5
Cc1ccc(N2C(=O)[C@@H]3C(c4ccc(F)cc4)=NO[C@@H]3C2=O)cc1,24.2,6.65*,-16.0,-0.4,-0.368,-5.8,?,-34.6
Cc1ccccc1S(=O)(=O)Cc1ccc(C(=O)N2CCN(c3cccc(C)c3C)CC2)o1,-81.7,9.65*,29.0,-1.6,-0.631,-44.1,?,-31.3
Cc1nc2ccccn2c1/C(O)=C1\C(=O)C(=O)N(CCCN(C)C)C1c1ccc(Cl)cc1 (stereo not given),5.7,-0.939,-19.1,0.1,1.27,-11.7,.,.
COc1ccccc1-c1cn(S(=O)(=O)c2ccc(F)cc2)nc1N,-9.3,0.964,16.9,-1.6,0.128,-16.2,.,.
O=C(OCn1nnc2ccccc2c1=O)C1CCN(S(=O)(=O)c2cccs2)CC1,-10.1,0.0225,4.3,-0.8,-0.00943,27.7,.,.
CCn1c(SCC(=O)Nc2cc(C)ccc2C)nc2c(c1=O)SC(C)C2 (stereo not given),-22.8,1.28*,-6.5,-0.8,0.454,4.5,-17.1,?
COc1ccc(NC(=O)CSc2nc3c(cc2C#N)CN(C)CC3)cc1,13.1,-0.366,10.4,-0.4,-0.485,-8.1,.,.
COC(=O)c1ccc(C(=O)OC)c(NC(=O)COC(=O)C23CC4CC(CC(O)(C4)C2)C3)c1,2.6,5.32*,-2.3,0.4,-1.69,-17.6,-6.22,-21.9
Cn1nc(-c2ccc(OCC(=O)Nc3cccnc3)cc2)c2ccccc2c1=O,-0.7,6.19*,.,-1.2,-0.59,-3.8,?,-37.7
Cc1ccnc(NC2c3ccccc3C(=O)N2Cc2ccccc2Cl)c1 (stereo not given),-37.9,0.512,4.2,-1.7,0.945,-11.8,.,.
CCCCNC(=O)c1ccc2nc(-c3ccco3)c(-c3ccco3)nc2c1,18.8,10.4*,-2.7,-0.3,-0.575,-16.1,9.42,?
CCn1c(SCC(=O)N2CCCc3ccccc32)nc2ccccc2c1=O,-18.1,3.11*,2.5,0.3,0.438,-15.7,-6.22,-47.1
O=C1C(Cl)=C(N2CCN(Cc3ccccc3)CC2)C(=O)N1c1ccccc1,-17.6,-1.36,-7.6,-1.5,-0.0772,-9.4,.,.
